Paper PMC6682128 (ACS Omega, 2019)

Test: Cytotoxicity assay
Format: cell-based
Conditions: human
In short: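 Replicon cells (Huh5-2, Huh7.5-3a or Huh7.5-4a) were seeded at 10^4 per well and grown 24 h in complete DMEM. They were then exposed for three days to serial dilutions of test compound or DMSO solvent. Lysates were assayed for ATP by chemiluminescence, normalised to Bradford total protein. CC50 was obtained by nonlinear regression against log concentration.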
Work on COC(=O)N[C@H](C(=O)N1CCC[C@H]1C(=O)Nc1ccc(C#CC#Cc2ccc(NC(=O)[C@@H]3CCCN3C(=O)[C@@H](NC(=O)OC)C(C)C)cc2)cc1)C(C)C [1a, Dimethyl((2S,2′S)-((2S,2′S)-(((buta-1,3-diyne-1,4-diylbis(4,1-phenylene))bis(azanediyl))bis(carbonyl))bis(pyrrolidine-2,1-diyl))bis(3-methyl-1-oxobutane-1,2-diyl))dicarbamate] yielded a CC50 at 3 days of 11 µM. CCCCOC(=O)N[C@H](C(=O)N1CCC[C@H]1C(=O)Nc1ccc(C#CC#Cc2ccc(NC(=O)[C@@H]3CCCN3C(=O)[C@@H](NC(=O)OCCCC)C(C)C)cc2)cc1)C(C)C [1c, Dibutyl((2S,2′S)-((2S,2′S)-(((buta-1,3-diyne-1,4-diylbis(4,1-phenylene))bis(azanediyl))bis(carbonyl))bis(pyrrolidine-2,1-diyl))bis(3-methyl-1-oxobutane-1,2-diyl))dicarbamate] gave a CC50 at 3 days greater than 20 µM. For CC(C)COC(=O)N[C@H](C(=O)N1CCC[C@H]1C(=O)Nc1ccc(C#CC#Cc2ccc(NC(=O)[C@@H]3CCCN3C(=O)[C@@H](NC(=O)OCC(C)C)C(C)C)cc2)cc1)C(C)C [1d, Diisobutyl((2S,2′S)-((2S,2′S)-(((buta-1,3-diyne-1,4-diylbis(4,1-phenylene))bis(azanediyl))bis(carbonyl))bis(pyrrolidine-2,1-diyl))bis(3-methyl-1-oxobutane-1,2-diyl))dicarbamate], the CC50 at 3 days was greater than 10 µM. Work on CCOC(=O)N[C@@H](CC(C)C)C(=O)N1CCC[C@H]1C(=O)Nc1ccc(C#CC#Cc2ccc(NC(=O)[C@@H]3CCCN3C(=O)[C@H](CC(C)C)NC(=O)OCC)cc2)cc1 [1f, Diethyl((2S,2′S)-((2S,2′S)-(((buta-1,3-diyne-1,4-diylbis(4,1-phenylene))bis(azanediyl))bis(carbonyl))bis(pyrrolidine-2,1-diyl))bis(4-methyl-1-oxopentane-1,2-diyl))dicarbamate] yielded a CC50 at 3 days greater than 10 µM. CCCCOC(=O)N[C@@H](CC(C)C)C(=O)N1CCC[C@H]1C(=O)Nc1ccc(C#CC#Cc2ccc(NC(=O)[C@@H]3CCCN3C(=O)[C@H](CC(C)C)NC(=O)OCCCC)cc2)cc1 [1g, Dibutyl((2S,2′S)-((2S,2′S)-(((buta-1,3-diyne-1,4-diylbis(4,1-phenylene))bis(azanediyl))bis(carbonyl))bis(pyrrolidine-2,1-diyl))bis(4-methyl-1-oxopentane-1,2-diyl))dicarbamate] showed a CC50 at 3 days greater than 10 µM. CCOC(=O)N[C@H](C(=O)N1CCC[C@H]1C(=O)Nc1ccc(C#CC#Cc2ccc(NC(=O)[C@@H]3CCCN3C(=O)[C@@H](NC(=O)OCC)C(C)CC)cc2)cc1)C(C)CC (stereo partly drawn) [1h, Diethyl((2S,2′S)-((2S,2′S)-(((buta-1,3-diyne-1,4-diylbis(4,1-phenylene))bis(azanediyl))bis(carbonyl))bis(pyrrolidine-2,1-diyl))bis(3-methyl-1-oxopentane-1,2-diyl))dicarbamate] gave a CC50 at 3 days greater than 10 µM. Molecule CCCCOC(=O)N[C@H](C(=O)N1CCC[C@H]1C(=O)Nc1ccc(C#CC#Cc2ccc(NC(=O)[C@@H]3CCCN3C(=O)[C@@H](NC(=O)OCCCC)C(C)CC)cc2)cc1)C(C)CC (stereo partly drawn) [1i, Dibutyl((2S,2′S)-((2S,2′S)-(((buta-1,3-diyne-1,4-diylbis(4,1-phenylene))bis(azanediyl))bis(carbonyl))bis(pyrrolidine-2,1-diyl))bis(3-methyl-1-oxopentane-1,2-diyl))dicarbamate] has a CC50 at 3 days greater than 10 µM. CCOC(=O)N[C@H](C(=O)N1CCC[C@@H]1C(=O)Nc1ccc(C#CC#Cc2ccc(NC(=O)[C@H]3CCCN3C(=O)[C@@H](NC(=O)OCC)C(C)C)cc2)cc1)C(C)C [1j, Diethyl((2S,2′S)-((2R,2′R)-(((buta-1,3-diyne-1,4-diylbis(4,1-phenylene))bis(azanediyl))bis(carbonyl))bis(pyrrolidine-2,1-diyl))bis(3-methyl-1-oxobutane-1,2-diyl))dicarbamate] gave a CC50 at 3 days greater than 10 µM. In the case of CCOC(=O)N[C@@H](C(=O)N1CCC[C@@H]1C(=O)Nc1ccc(C#CC#Cc2ccc(NC(=O)[C@H]3CCCN3C(=O)[C@H](NC(=O)OCC)C(C)C)cc2)cc1)C(C)C [1k, Diethyl((2R,2′R)-((2R,2′R)-(((buta-1,3-diyne-1,4-diylbis(4,1-phenylene))bis(azanediyl))bis(carbonyl))bis(pyrrolidine-2,1-diyl))bis(3-methyl-1-oxobutane-1,2-diyl))dicarbamate], the CC50 at 3 days is reported as greater than 10 µM. With CCOC(=O)N[C@@H](CC(C)C)C(=O)N1CCC[C@@H]1C(=O)Nc1ccc(C#CC#Cc2ccc(NC(=O)[C@H]3CCCN3C(=O)[C@H](CC(C)C)NC(=O)OCC)cc2)cc1 [1l, Diethyl((2S,2′S)-((2R,2′R)-(((buta-1,3-diyne-1,4-diylbis(4,1-phenylene))bis(azanediyl))bis(carbonyl))bis(pyrrolidine-2,1-diyl))bis(4-methyl-1-oxopentane-1,2-diyl))dicarbamate] the CC50 at 3 days was greater than 10 µM. CCOC(=O)N[C@H](CC(C)C)C(=O)N1CCC[C@@H]1C(=O)Nc1ccc(C#CC#Cc2ccc(NC(=O)[C@H]3CCCN3C(=O)[C@@H](CC(C)C)NC(=O)OCC)cc2)cc1 [1m, Diethyl((2R,2′R)-((2R,2′R)-(((buta-1,3-diyne-1,4-diylbis(4,1-phenylene))bis(azanediyl))bis(carbonyl))bis(pyrrolidine-2,1-diyl))bis(4-methyl-1-oxopentane-1,2-diyl))dicarbamate] showed a CC50 at 3 days greater than 10 µM. CCOC(=O)N[C@@H](C(=O)N1CCC[C@H]1C(=O)Nc1ccc(C#CC#Cc2ccc(NC(=O)[C@@H]3CCCN3C(=O)[C@H](NC(=O)OCC)C(C)C)cc2)cc1)C(C)C [1n, Diethyl((2R,2′R)-((2S,2′S)-(((buta-1,3-diyne-1,4-diylbis(4,1-phenylene))bis(azanediyl))bis(carbonyl))bis(pyrrolidine-2,1-diyl))bis(3-methyl-1-oxobutane-1,2-diyl))dicarbamate] gave a CC50 at 3 days of 70.6 µM. In the case of CC(C)C[C@H](NC(=O)OCc1ccccc1)C(=O)N1CCC[C@H]1C(=O)Nc1ccc(C#CC#Cc2ccc(NC(=O)[C@@H]3CCCN3C(=O)[C@H](CC(C)C)NC(=O)OCc3ccccc3)cc2)cc1 [1o, Dibenzyl((2S,2′S)-((2S,2′S)-(((buta-1,3-diyne-1,4-diylbis(4,1-phenylene))bis(azanediyl))bis(carbonyl))bis(pyrrolidine-2,1-diyl))bis(4-methyl-1-oxopentane-1,2-diyl))dicarbamate], the CC50 at 3 days is reported as greater than 10 µM. For CCC(C)[C@H](NC(=O)OCc1ccccc1)C(=O)N1CCC[C@H]1C(=O)Nc1ccc(C#CC#Cc2ccc(NC(=O)[C@@H]3CCCN3C(=O)[C@@H](NC(=O)OCc3ccccc3)C(C)CC)cc2)cc1 (stereo partly drawn) [1p, Dibenzyl((2S,2′S)-((2S,2′S)-(((buta-1,3-diyne-1,4-diylbis(4,1-phenylene))bis(azanediyl))bis(carbonyl))bis(pyrrolidine-2,1-diyl))bis(3-methyl-1-oxopentane-1,2-diyl))dicarbamate], the CC50 at 3 days was greater than 10 µM. CCOC(=O)N[C@H](C(=O)N1CCC[C@H]1C(=O)Nc1cccc(C#CC#Cc2cccc(NC(=O)[C@@H]3CCCN3C(=O)[C@@H](NC(=O)OCC)C(C)C)c2)c1)C(C)C [2b, Diethyl((2S,2′S)-((2S,2′S)-(((buta-1,3-diyne-1,4-diylbis(3,1-phenylene))bis(azanediyl))bis(carbonyl))bis(pyrrolidine-2,1-diyl))bis(3-methyl-1-oxobutane-1,2-diyl))dicarbamate] showed a CC50 at 3 days greater than 200 µM. For CCCCOC(=O)N[C@H](C(=O)N1CCC[C@H]1C(=O)Nc1cccc(C#CC#Cc2cccc(NC(=O)[C@@H]3CCCN3C(=O)[C@@H](NC(=O)OCCCC)C(C)C)c2)c1)C(C)C [2c, Dibutyl((2S,2′S)-((2S,2′S)-(((buta-1,3-diyne-1,4-diylbis(3,1-phenylene))bis(azanediyl))bis(carbonyl))bis(pyrrolidine-2,1-diyl))bis(3-methyl-1-oxobutane-1,2-diyl))dicarbamate], the CC50 at 3 days was greater than 10 µM. For CC(C)COC(=O)N[C@H](C(=O)N1CCC[C@H]1C(=O)Nc1cccc(C#CC#Cc2cccc(NC(=O)[C@@H]3CCCN3C(=O)[C@@H](NC(=O)OCC(C)C)C(C)C)c2)c1)C(C)C [2d, Diisobutyl((2S,2′S)-((2S,2′S)-(((buta-1,3-diyne-1,4-diylbis(3,1-phenylene))bis(azanediyl))bis(carbonyl))bis(pyrrolidine-2,1-diyl))bis(3-methyl-1-oxobutane-1,2-diyl))dicarbamate], the CC50 at 3 days was greater than 20 µM. Molecule CCCCOC(=O)N[C@@H](CC(C)C)C(=O)N1CCC[C@H]1C(=O)Nc1cccc(C#CC#Cc2cccc(NC(=O)[C@@H]3CCCN3C(=O)[C@H](CC(C)C)NC(=O)OCCCC)c2)c1 [2g, Dibutyl((2S,2′S)-((2S,2′S)-(((buta-1,3-diyne-1,4-diylbis(3,1-phenylene))bis(azanediyl))bis(carbonyl))bis(pyrrolidine-2,1-diyl))bis(4-methyl-1-oxopentane-1,2-diyl))dicarbamate] has a CC50 at 3 days greater than 10 µM. In the case of CCOC(=O)N[C@H](C(=O)N1CCC[C@H]1C(=O)Nc1cccc(C#CC#Cc2cccc(NC(=O)[C@@H]3CCCN3C(=O)[C@@H](NC(=O)OCC)[C@@H](C)CC)c2)c1)[C@H](C)CC [2h, Ethyl((2S,3S)-1-((S)-2-((3-((3-((S)-1-((ethoxycarbonyl)-L-alloisoleucyl)pyrrolidine-2-carboxamido)phenyl)buta-1,3-diyn-1-yl)phenyl)carbamoyl)pyrrolidin-1-yl)-3-methyl-1-oxopentan-2-yl)carbamate], the CC50 at 3 days is reported as greater than 200 µM. For CCCCOC(=O)N[C@H](C(=O)N1CCC[C@H]1C(=O)Nc1cccc(C#CC#Cc2cccc(NC(=O)[C@@H]3CCCN3C(=O)[C@@H](NC(=O)OCCCC)[C@@H](C)CC)c2)c1)[C@H](C)CC [2i, Butyl((2S,3S)-1-((S)-2-((3-((3-((S)-1-((butoxycarbonyl)-L-alloisoleucyl)pyrrolidine-2-carboxamido)phenyl)buta-1,3-diyn-1-yl)phenyl)carbamoyl)pyrrolidin-1-yl)-3-methyl-1-oxopentan-2-yl)carbamate], the CC50 at 3 days was greater than 10 µM.
